According to ChEMBL document CHEMBL1687766, “In vitro activity of the new multivalent glycopeptide-cephalosporin antibiotic TD-1792 against vancomycin-nonsusceptible Staphylococcus isolates” (Antimicrob Agents Chemother, 2010):

Key:
[1] = tested on: Staphylococcus aureus; assay: Ratio of MIC for vancomycin-intermediate Staphylococcus aureus isolate NJ992 in presence of 50% human serum to MIC for vancomycin-intermediate Staphylococcus aureus isolate NJ992; type: functional
Summary of the method: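 Ratio of the broth microdilution MIC (5 × 10^5 CFU/ml, 24 h, 35°C, duplicate) measured in 50% heat-treated human serum/supplemented Mueller-Hinton broth to the MIC measured in supplemented broth alone.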

[2] = tested on: Staphylococcus aureus; assay: Antimicrobial activity against vancomycin-intermediate Staphylococcus aureus isolate MU50 assessed as bacterial count at 4 times MIC after 24 hrs by colony counting method; type: functional
Summary of the method: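 24-h time-kill run in triplicate in supplemented Mueller-Hinton broth (12.5 μg/ml Mg, 25 μg/ml Ca), adjusted to 1.1–1.3 mM Ca for daptomycin. […] Samples were taken at 0, 1, 4, 8 and 24 h and counted on BHI agar after 24 h at 35°C. Value is log10 CFU/ml change from baseline at 24 h.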

[3] = tested on: Staphylococcus aureus; assay: Antimicrobial activity against vancomycin-resistant Staphylococcus aureus isolate PA assessed as bacterial count at 8 times MIC after 24 hrs by colony counting method; type: functional
Summary of the method: (§1)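 Time-kill in triplicate. Mid-exponential culture (OD600 ~0.3) diluted in supplemented Mueller-Hinton broth to 5 × 10^6 CFU/ml. Daptomycin was run at physiologic calcium, 1.1 to 1.3 mM. […] Samples at 0, 1, 4, 8 and 24 h were diluted in cold saline or vacuum filtered, then spiral-plated on BHI agar for 24 h at 35°C. Value is the log10 CFU/ml change from baseline at 24 h.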

[4] = Plasma protein binding in human in presence of human serum; type: ADME, cell-free; conditions: read-out: PPB (converted)
[5] = tested on: Staphylococcus aureus; assay: Antimicrobial activity against vancomycin-resistant Staphylococcus aureus isolate PA assessed as bacterial count at 16 times MIC after 24 hrs by colony counting method in presence of 50% human serum; type: functional
Summary of the method: (§2)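 Time-kill in triplicate, starting inoculum 5 × 10^6 CFU/ml from a mid-exponential culture. Medium was 50% heat-treated, filtered human serum plus 50% broth, final 25 SMHB for TD-1792 and 50 SMHB for daptomycin. Drug at multiples of MIC. Samples to 24 h were plated on BHI agar for 24 h at 35°C. Value is the log10 CFU/ml change from baseline at 24 h.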

[6] = tested on: Staphylococcus aureus; assay: Antimicrobial activity against vancomycin-resistant Staphylococcus aureus isolate PA assessed as bacterial count at 4 times MIC after 24 hrs by colony counting method in presence of 50% human serum; type: functional; summary of the method: as §2
[7] = tested on: Staphylococcus aureus; assay: Antimicrobial activity against methicillin-resistant Staphylococcus aureus infected in patient with complicated skin and skin structure infections assessed as cure rate; type: functional
[8] = tested on: Staphylococcus aureus; assay: Antimicrobial activity against vancomycin-resistant Staphylococcus aureus isolate MI assessed as bacterial count at 32 times MIC after 24 hrs by colony counting method; type: functional; summary of the method: as §1

| SMILES | Ratio [1] | log10CFU/ml [2] | log10CFU/ml [3] | fraction unbound [4] | log10CFU/ml [5] | log10CFU/ml [6] | Activity [7] [%] | log10CFU/ml [8] |
| --- | --- | --- | --- | --- | --- | --- | --- | --- |
| CCCCCCCCCC(=O)N[C@@H](Cc1c[nH]c2ccccc12)C(=O)N[C@H](CC(N)=O)C(=O)N[C@@H](CC(=O)O)C(=O)N[C@@H]1C(=O)NCC(=O)N[C@@H](CCCN)C(=O)N[C@@H](CC(=O)O)C(=O)N[C@H](C)C(=O)N[C@@H](CC(=O)O)C(=O)NCC(=O)N[C@H](CO)C(=O)N[C@@H]([C@H](C)CC(=O)O)C(=O)N[C@@H](CC(=O)c2ccccc2N)C(=O)O[C@@H]1C | 2 | 3.02 | 4.95 | 0.08 |  |  |  |  |
| CN[C@H](CC(C)C)C(=O)N[C@H]1C(=O)N[C@@H](CC(N)=O)C(=O)N[C@H]2C(=O)N[C@H]3C(=O)N[C@H](C(=O)N[C@H](C(=O)NCCCO/N=C(\C(=O)N[C@@H]4C(=O)N5C(C(=O)[O-])=C(C[n+]6ccccc6)CS[C@H]45)c4nc(N)sc4Cl)c4cc(O)cc(O)c4-c4cc3ccc4O)[C@H](O)c3ccc(c(Cl)c3)Oc3cc2cc(c3O[C@@H]2O[C@H](CO)[C@@H](O)[C@H](O)[C@H]2O[C@H]2C[C@](C)(N)[C@H](O)[C@H](C)O2)Oc2ccc(cc2Cl)[C@H]1O | 4 | 3.77 |  |  | 5.15 | 4.04 | 94.7 | 5.13 |
